Laboratory results taken from ChEMBL document CHEMBL4513216, “Probing the Open Global Health Chemical Diversity Library for Multistage-Active Starting Points for Next-Generation Antimalarials” (ACS Infect Dis, 2020).

assay: Toxicity liver stage against HepG2, at 10uM; assay type: cell-based; parameters: test concentration 10 uM, cell line HepG2-A16-CD81EGFP; conditions: human, HepG2-A16-CD81EGFP cells; read-out: INHIBITION
Summary of the method: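 Uninfected HepG2-A16-CD81EGFP cells, 3 × 10^3 per well, 1536-well, plated on prespotted compound at 10 μM final, parasite-free screening media added to match infected plates; puromycin 10 μM positive, DMSO 0.5% negative; run in parallel with 48 h PbLuc assay at 37 °C, 5% CO2; viability by CellTiter-Glo luminescence, normalized to controls.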

Point of comparison: `COCC1CC2(CCN(c3cc(OC)ncn3)CC2)CN1C(C)C` (stereo not drawn), cytotoxicity at 10 µM -108%. Against it:
- CC1(C)[C@H](Cc2cc(CO)on2)C[C@@H]1NCc1ccc(CO)o1 — higher, -12.4%
- CC(C)NC(=O)N1C[C@@H](F)[C@@H](OCc2nc3ccccc3o2)C1 — higher, 8.16%
- CCCOc1ccc(CC2=NC(C)(CO)CO2)cc1 (stereo not drawn) — higher, 24.8%
- O=C1CCCN1C(CNS(=O)(=O)C1CC1)Cc1cccc(F)c1 (stereo not drawn) — higher, 1.49%
- CC(=O)Nc1ccc2c(c1)C1(CCOCC1)C(=O)N2c1ccsc1 — higher, 5.56%
- Cc1ccc(CC(=O)N2CC[C@@H]3NC(=O)CC[C@@H]32)cc1 — higher, 1.49%
- CN(C)CCN1CCOC2(CCN(c3nccs3)CC2)c2ccccc21 — higher, -1.99%
- CC(C)CN1CCC2(Cc3ccccc3NC2=O)C1 (stereo not drawn) — higher, 6.86%
- Cc1cc(-c2cnc(N3CCC(O)CC3)nc2C(C)C)on1 — higher, 66.4%
- NC(=O)CN1CCCC(c2cncc(Nc3ncccn3)n2)C1 (stereo not drawn) — higher, -2.61%
- CCS(=O)(=O)N1CCC(C(=O)NC(Cc2ccsc2)c2nccs2)CC1 (stereo not drawn) — higher, -2.72%
- C[C@]1(O)CN(CCO)CC[C@@H]1Oc1cccc(F)c1 — higher, -6%
- Cc1ncsc1-c1nnc(C2CCN(Cc3ccccc3F)CC2)o1 — higher, -10.2%
- CC(=O)NC[C@]1(O)CCN(C(=O)c2ccc3c(c2)OCO3)C[C@H]1O — higher, -9.91%
- Cc1ccc(N2CCC(Nc3ccc4nnc(C)n4n3)CC2)nc1 — higher, 8.56%
- CN1CCN(C(=O)c2cn(-c3ccc(C(F)(F)F)cn3)nn2)CC1 — higher, -63%
- Cc1ccc(OCC(=O)Nc2ccc(S(C)(=O)=O)cc2)cc1C — higher, -2.4%
- COc1ccccc1OCCNS(=O)(=O)N1CCOCC1 — higher, 9.37%
- COc1ccc(C(C)=O)cc1CN1CCn2cccc2C1C (stereo not drawn) — higher, -6.62%
- CNC(=O)c1ccc(CN(C)c2ccc(C(F)(F)F)cn2)cc1 — higher, 6.71%
- CCCn1nc2c(cc1=O)CN(Cc1ccccn1)CC2 — higher, 1.53%
- CC(C)(O)CN1CCN(C(=O)c2cnn(-c3ccccc3F)c2)CC1 — higher, -3.8%
- c1cnnc(N2CCCC(NCc3nc(-c4ccsc4)no3)C2)c1 (stereo not drawn) — higher, 7.79%
- Cc1cccc(C(=O)N2CCCN(CCCSCC#N)CC2)c1 — lower, -150%
- COC(=O)c1ccc(CNC(=O)Nc2ccc(=O)n(C)c2)cc1 — higher, -6.8%
- c1cnc2nc(N3CCCC3c3nnc4n3CCCCC4)ccc2n1 (stereo not drawn) — higher, 4.21%
- CCCc1noc(CS(=O)(=O)CC(=O)NC(C)CCC)n1 (stereo not drawn) — higher, 3.22%
- OC1CCN(c2ccc(CNc3nc4ccccc4s3)cc2F)CC1 — higher, 1.71%
- CN(Cc1ccc(Cl)s1)C(=O)Nc1ccc(N(C)C)nc1 — higher, -1.73%
- CCN(C(=O)CCOC)C(c1ccc(Cl)cc1)c1ccccn1 (stereo not drawn) — higher, 1.88%
- CNS(=O)(=O)CCCN(C)Cc1cc(C)ccc1OC — higher, -61%
- CC(C)(C)c1nc(CN(Cc2cccs2)C2CCS(=O)(=O)C2)cs1 (stereo not drawn) — higher, 16%
- COc1ccc(C)cc1CC(=O)NC(CC(=O)O)c1ccc(F)cc1 (stereo not drawn) — higher, 7.66%
- CC(C)COC(C)C(=O)NCc1ccc(Cn2ccnc2)cc1 (stereo not drawn) — higher, -2.65%
- c1cnnc(N2CCCC(NCc3nc(C4CC4)no3)C2)c1 (stereo not drawn) — higher, -14.6%
- COCCN(C)C(=O)Nc1ccc2c(ccn2CCOC)c1 — higher, -3.83%
- Cc1ccc(N2CCc3ncnc(C4CC4)c3CC2)nn1 — higher, -85%
- CCN(CC)C(=O)c1nc2c(s1)CCN(C(=O)Nc1ccccc1)CC2 — higher, 12%
- CCN(CC)Cc1cc(=O)n2c(n1)CN(C(=O)c1ccc[nH]1)CCC2 — lower, -112%
- CC(=O)N1CCC2(CC1)c1ncc(-c3cccnc3)n1CCN2C — higher, -94%
- CN(Cc1cncnc1)[C@H]1CN(C(=O)c2ccc[nH]2)[C@@H]2CCCO[C@@H]21 — higher, -107%
- CN1CCN(Cc2cnc3n2CCN(C(=O)c2ccoc2)C3)CC1 — higher, -80.7%
- COCC1CN(C(=O)CC2Cc3ccccc3C2)Cc2c1cnn2C (stereo not drawn) — higher, -75.4%
- Cc1ncc2c(c1-c1noc(-c3cscn3)n1)CCNC2 — higher, -3.37%
- COc1cc(Cc2nc3c([nH]2)CC(C)(C)CNC3=O)cc(OC)c1 — higher, -6.27%
- Cn1ncc(N2CCC(CNC3Cc4ccccc4C3)C2)cc1=O (stereo not drawn) — higher, -6%
- O=C(CSCC1CC1)N1CCCN(c2ccc(F)cc2)CC1 — higher, -4.43%
- COCCC1(C(=O)O)CCCN(C(=O)c2cc(Cl)ccc2F)C1 (stereo not drawn) — higher, -2.79%
- O=S1(=O)C[C@@H]2[C@H](C1)N(Cc1cc(F)cc(Cl)c1)CCN2CCO — higher, -4.71%
- O=C(NCc1nnc2n1CCCC2)c1ccc(C2CCCO2)s1 (stereo not drawn) — higher, 15.7%
- Cc1noc(CN(C)CC2CCCN(CCc3ccc(Cl)cc3)C2)n1 (stereo not drawn) — higher, 3.76%
- CCn1ccnc1-c1nccn1-c1ccccc1CN1CCOCC1 — higher, 14.1%
- N[C@@H]1c2ccccc2C2(CCN(c3cc(C(F)(F)F)ccn3)CC2)[C@H]1O — higher, 0.106%
- Cc1cc(C(=O)N2C[C@H]3CCC[C@@]3(CO)C2)c2ccc(F)cc2n1 — higher, 5.78%
- Cc1ccc2nc(C)c(C)c(C(=O)N[C@H]3COC[C@@H]3N3CCCC3)c2c1 — higher, -45.8%
- CC(c1ccncn1)N(C)Cc1cc2cc3c(cc2[nH]c1=O)OCO3 (stereo not drawn) — higher, 9.83%
- COc1cccc(NC(=O)NCC2CCCN(C3CCOCC3)C2)c1 (stereo not drawn) — higher, -2.48%
- O=C(NCCC1CCCCO1)c1cc(COc2cncc(Cl)c2)on1 (stereo not drawn) — higher, -1.73%
- Cc1ccccc1N1CCCN(C(=O)CCc2cccnc2)CC1 — higher, -9.2%
- C[C@@H]1CN(Cc2nc(C(N)=O)no2)CC[C@@]1(O)C1CCOCC1 — higher, -38.5%
- CC(c1ccc(F)cc1)n1ccnc1-c1cc2n(n1)CCCNC2 (stereo not drawn) — higher, 2.36%
- COc1nc2c(cc1C(=O)N1CCCOC(Cn3cccn3)C1)CCC2 (stereo not drawn) — higher, -52.1%
- O=C1NC(c2cccnc2)=NC12CCN(CCCc1ccccc1)CC2 — higher, 1.68%
- O=C(NCCC1COc2ccccc2O1)c1ccc(N2CC(O)C2)nc1 (stereo not drawn) — higher, 72.1%
- Cc1cnc(NCc2csc(C(C)C)n2)nc1-c1cnn(C)c1 — higher, 2.83%
- Cc1cc2nc(C(C)C)cc(N(C)CC3CCCN(CCO)C3)n2n1 (stereo not drawn) — higher, 7.52%
- Cc1ccc(C(=O)N(C)CCCc2cnn(C)c2)cc1N1CCNC1=O — higher, -4.39%
- CCC[C@H]1CN(Cc2cc(C)no2)C[C@@H]1NC(=O)C1(COC)CCC1 — higher, 3.06%
- CCC(NC(=O)C1CCN(S(C)(=O)=O)CC1)c1ccc(C)c(C)c1 (stereo not drawn) — higher, -8.06%
- CCc1ccccc1OCCN(C)C(=O)CN1CCCC1 — higher, -50.4%
- COCc1cc(NCCCSc2nnc(C)s2)ncn1 — higher, 11.6%
- CCCc1nc(C)cc(N2CCNC(C(=O)NCc3cccnc3)C2)n1 (stereo not drawn) — higher, -7%
- Cc1nc(N(C)C2CCCCC2)ncc1C(C)NC(=O)c1cscn1 (stereo not drawn) — lower, -134%
- COc1cc(CN2CCN(c3cccc(OC)c3)C(=O)C2)cc(OC)c1 — higher, -11.7%
- CCC(=O)N1CCc2nc3cc(OC)c(OC)cc3c(=O)n2CC1 — higher, 2.65%
- COc1ccc(C2=CCN(C(=O)C3CCS(=O)(=O)C3)CC2)cc1 (stereo not drawn) — higher, -7.45%
- O=C(CN1CCC(c2ccnn2CCO)CC1)NCc1ccco1 — higher, 1.68%
- CNc1snc(C)c1C(=O)N1CCCC(n2cc(C)cn2)C1 (stereo not drawn) — higher, -3.42%
- c1ncn(CC2CN(Cc3csc(C4CCCC4)n3)CCO2)n1 (stereo not drawn) — higher, -8.55%
- O=C(c1cnccn1)N1CCN(Cc2csc(-c3ccccc3)n2)CC1 — higher, -3.32%
- Cn1ccc(C(=O)N2CCN(c3cc(C#N)ccn3)CC2)cc1=O — higher, -14.2%
- Cc1cnn(C2CCCN(C(=O)c3cc(C4CC4)on3)C2)c1 (stereo not drawn) — higher, -11.4%
- CCCc1nc(CN2CCOC(CNc3cccnn3)C2)cs1 (stereo not drawn) — higher, -6.71%
- CC1CCCCN1C(=O)c1nc2c(n1C(C)C)CCN(C)C2 (stereo not drawn) — higher, 18.2%
- Cc1ccc(CN2CCc3c(COCC4CC4)nn(C)c3C2)s1 — higher, 6.35%
- N#Cc1ccc(N2CCC3(CC2)CC(OCc2cccnc2)CO3)cc1 (stereo not drawn) — higher, 38.8%
- CS(=O)(=O)N1CCC2(CCN(C(=O)c3cccnc3)CC2)C1 — higher, 3.59%
- CCS(=O)(=O)N1Cc2[nH]nc(COCc3cccnc3)c2C1 — higher, 11.9%
- COCCNC(=O)[C@H]1C[C@@H]2CCN(CCc3ccccc3)C[C@H]2O1 — higher, -70.3%
- CC(C)n1nc(CN2CCCC2)c2c1CN(CC1CC1)CC2 — higher, 2.53%
- CCOCC1CN(C2CCCC2)Cc2cnn(CC3CCOCC3)c21 (stereo not drawn) — higher, -9.13%
- N#Cc1cccc(CN2CCn3cc(Cn4cccn4)nc3C2)c1 — higher, -0.501%
- c1ccc(CO[C@@H]2CN(Cc3nccs3)[C@@H]3COC[C@@H]32)nc1 — higher, -104%
- COCC(=O)NCc1cc(=O)n2c(n1)CN(C)CCC2 — higher, -103%
- CN1CCN(c2ncc3c(c2C(=O)O)CCN(C2CCOC2)C3)CC1 (stereo not drawn) — higher, 6.96%
- O=C([C@H]1C[C@H]2OCC[C@H]2N(Cc2ccccc2F)C1)N1CCCCO1 — higher, -72.2%
- Cc1cccc(CN2CCOC3(CCCN(CC(=O)N(C)C)C3)C2)n1 (stereo not drawn) — higher, -106%
- Cc1ccc(CNCc2ccc(N3CCC(CO)CC3)nc2)c(C)c1 — higher, 1.37%
- Cc1cnc(N2CCC3(CC2)CN(Cc2cccs2)CCO3)nc1 — higher, 16.2%
- c1cncc(N2CCOCC3(CCCN(Cc4cccs4)C3)C2)c1 (stereo not drawn) — higher, 14.8%
- Cc1nccc(NCc2cncc3c2CCN(S(C)(=O)=O)C3)n1 — higher, -99.4%
- CC(C)N1CCO[C@@H]2CN(C(=O)Cc3cccs3)CC[C@@H]2C1 — lower, -120%
- CC(C)OCc1ncn2c1CN(Cc1ccoc1)CCC2 — higher, -75.7%
- CC1N(c2cnn(C)c2)C(=O)COC12CCN(c1ncccn1)CC2 (stereo not drawn) — higher, 0.952%
- O=C(Nc1ccccc1)[C@H]1C[C@H]2CN(Cc3cccnc3)C[C@@H]1O2 — higher, -80%
- CC(C)CN1C[C@@H]2C[C@H](C(=O)NCc3cccnc3)[C@H](C1)O2 — higher, 2.5%
- CC1(C)[C@@H]2CC=C(CN3CCCn4nc(CCC(=O)O)cc4C3)[C@H]1C2 — higher, -40.2%
